According to PubChem BioAssay AID504409 (Broad Institute, 2011):
Results filed as inconclusive are left out. Activity calls are given as the source filed them.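 Rule for the calls: active = fitted curve reaches caspase activation of 10% of the positive control signal in every replicate test; inconclusive = tests disagree, or a test had a flat mid-level or poor fit; inactive = every replicate test called inactive.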

Assays:
[1] = caspase activation in Flag-A1-IRES-BIM MEFs, dose response, orthogonal assay for A1 inhibitor project, cell-based, Flag-A1-IRES-BIM MEF, luminescence, dry powder, set 3 (AID 504409); details: MEF Flag-A1-IRES-BIM, caspase-Glo luminescence, 3 h; at 35 µM (top of the series)
Method in brief: (§1)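 Read-out: caspase activation / Assay system: MEFs carrying Flag-A1-IRES-BIM construct / Buffer or medium: RPMI-1640 growth medium plus 10% heat-inactivated FBS / Measured by: CaspaseGlo luminescence / Schedule: 3 h exposure (37 °C, 5% CO2), 1 h room-temperature detection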

[2] = tested on: MEF Flag-A1-IRES-BIM, caspase-Glo luminescence, 3 h; experiment: as above
Method in brief: as §1

| Compound | caspase activation [1] | AC10 [2] |
| --- | --- | --- |
| COCCn1c(=O)c(Sc2ccc(C)cc2)c(Sc2ccc(C)cc2)c2ccccc21 | -0.209% (inactive) | – |
| O=c1[nH]c2ccccc2c(Cl)c1[N+](=O)[O-] | – | 3.38 µM |
| O=c1[nH]c2ccccc2c(O)c1[N+](=O)[O-] | 0.941% (inactive) | – |
| Cc1ccc(S(=O)(=O)c2c([N+](=O)[O-])c(=O)n(C)c3ccccc23)cc1 | – | 4.11 µM |
| Cn1c(=O)c([N+](=O)[O-])c(S(C)(=O)=O)c2ccccc21 | – | 3.06 µM |
| Cn1c(=O)c([N+](=O)[O-])c(Sc2ccccn2)c2ccccc21 | – | 3 µM |
| COc1ccc(CCNc2nc(N3CCOCC3)nc(N3CCOCC3)n2)cc1OC | 0.077% (inactive) | – |
| COCCn1c(=O)c([N+](=O)[O-])c(Cl)c2ccccc21 | – | 1.46 µM |
| Cc1ccc(Sc2c(Sc3ccc(C)cc3)c3ccccc3n(C)c2=O)cc1 | -0.308% (inactive) | – |
| COc1c([N+](=O)[O-])c(=O)n(C)c2ccccc12 | 1.51% (inactive) | – |
| Cc1ccc(Sc2c(Sc3ccc(C)cc3)c3ccccc3n(Cc3ccccc3)c2=O)cc1 | -0.908% (inactive) | – |
| COc1ccc(CCNc2nc(N3CCCC3)nc(N3CCCC3)n2)cc1OC | -0.336% (inactive) | – |
| COc1ccc(N2CCN(c3nc(NCCc4ccc(OC)c(OC)c4)nc(N4CCOCC4)n3)CC2)cc1 | 0.186% (inactive) | – |
| CCn1c(=O)c([N+](=O)[O-])c(Sc2ccc(C)cc2)c2ccccc21 | 1.63% (inactive) | – |
| CC1(C)CCC(c2ccc(Cl)cc2)=C(CN2CCN(c3ccc(C(=O)NS(=O)(=O)c4ccc(N[C@H](CCN5CCOCC5)CSc5ccccc5)c(S(=O)(=O)C(F)(F)F)c4)cc3)CC2)C1 | – | 0.689 µM |
| COc1nc2ccccc2c(Sc2ccc(C)cc2)c1[N+](=O)[O-] | 2.16% (inactive) | – |
| C/C(=N\Nc1nc(N2CCCCC2)nc(N2CCCCC2)n1)c1ccc(F)cc1 | 0.551% (inactive) | – |
| CCn1c(=O)c(Sc2ccc(C)cc2)c(Sc2ccc(C)cc2)c2ccccc21 | 2.86% (inactive) | – |
| CCn1c(=O)c([N+](=O)[O-])c(Cl)c2ccccc21 | – | 1.49 µM |
| O=C(COc1ccc(Cl)cc1Cl)NNc1nc(N2CCOCC2)nc(N2CCOCC2)n1 | -1.06% (inactive) | – |
| Cn1c(=O)c(Sc2ccccn2)c(Sc2ccccn2)c2ccccc21 | 1.87% (inactive) | – |
| Cn1c(=O)c([N+](=O)[O-])c(Cl)c2ccccc21 | – | 1.84 µM |
| COCCn1c(=O)c([N+](=O)[O-])c(Sc2ccc(C)cc2)c2ccccc21 | – | 15.5 µM |
